Experimental data published in ChEMBL document CHEMBL3593214, “ent-Abietane-Type and Related Seco-/Nor-diterpenoids from the Rare Chloranthaceae Plant Chloranthus sessilifolius and Their Antineuroinflammatory Activities” (J Nat Prod, 2015).

Experiments:
[1] = Antineuroinflammatory activity in mouse BV2 cells assessed as inhibition of LPS-stimulated nitric oxide production preincubated for 4 hrs followed by LPS challenge measured after 24 hrs by Griess assay; type: functional, cell-based; conditions: BV-2
Summary of the method: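 BV-2 mouse microglia (ATCC) kept in DMEM with 1800 mg/L NaHCO3, 10% FBS and penicillin/streptomycin at 37 °C, 5% CO2. Cells were pretreated 4 h with 3.125–100 μM, then LPS 1 μg/mL for 24 h. Supernatant nitrite was measured by Griess reagent at 540 nm against a NaNO2 standard curve. IC50 is the concentration giving 50% inhibition; mean ± SD of three independent experiments.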

[2] = Cytotoxicity against mouse BV2 cells assessed as cell viability at 50 uM by MTT assay relative to control; type: cell-based, BV-2; conditions: read-out: Activity
Summary of the method: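 MTT colorimetric read-out on BV-2 microglia in DMEM/10% FBS at 37 °C, 5% CO2, after treatment at 50 μM. Viability is expressed as percent of untreated control cells; mean ± SD.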

Row | IC50 [1] | SMILES | viability at 50 µM [2]
1 | 7.4 µM | CC(C)[C@@]1(O)C=C2C(=O)C[C@@H]3[C@@](C)(CO)CCC[C@@]3(C)[C@@H]2CC1 | 96.8%
2 | > 100 µM | CC1(C)[C@H](O)CC[C@@]2(C)[C@@H]3CCC(=O)C=C3[C@H](O)C[C@H]12 | –
3 | > 100 µM | CC1(C)[C@H](O)CC[C@@]2(C)[C@@H]3CC[C@@](O)(C(C)(C)O)C=C3C(=O)C[C@H]12 | –
4 | > 100 µM | CC1(C)[C@H](O)CC[C@@]2(C)[C@@H]3CCC(=O)C=C3[C@@H](O)C[C@H]12 | –
5 | 8.3 µM | CO[C@]1(C(C)C)C=C2C(=O)C[C@@H]3C(C)(C)[C@H](O)CC[C@@]3(C)[C@@H]2CC1 | 96.7%
6 | > 100 µM | CC(C)[C@]1(O)C=C2C(=O)C[C@@H]3C(C)(C)[C@H](O)CC[C@@]3(C)[C@@H]2CC1 | –
7 | 37.7 µM | CC(C)[C@@]1(O)C=C2C(=O)C[C@@H]3C(C)(C)[C@H](O)CC[C@@]3(C)[C@@H]2C[C@H]1O | 98.4%

Continued, compound first:

Row | SMILES | IC50 [1] | viability at 50 µM [2]
8 | CC(C)[C@]1(O)C=C2C(=O)C=C3C(C)(C)[C@H](O)CC[C@@]3(C)[C@@H]2CC1 | > 100 µM | –
9 | CC(C)C(=O)[C@@H]1C[C@@H]2C(=CC[C@@H]3C(C)(C)[C@H](O)CC[C@@]23C)[C@H]1O | > 100 µM | –
10 | CC(C)(O)c1ccc2c(c1)CC[C@@H]1C(C)(C)[C@H](O)CC[C@@]21C | 17.8 µM | 95.4%
11 | CC(C)c1ccc2c(c1)[C@H](O)C[C@@H]1C(C)(C)[C@H](O)CC[C@@]21C | 43.9 µM | 94.7%
12 | CC(C)C(=O)CC[C@@H]1CC(=O)C[C@@H]2C(C)(C)[C@H](O)CC[C@@]12C | > 100 µM | –
13 | CC(C)C(=O)CC[C@@H]1C(C=O)=C[C@@H](O)[C@@H]2C(C)(C)[C@H](O)CC[C@@]12C | > 100 µM | –
14 | CC(C)C1=CC(=O)[C@@]2(CC1)OC(=O)C[C@@H]1C(C)(C)[C@H](O)CC[C@]12C | > 100 µM | –
15 | CNC(=N)NCCC[C@H](N)C(=O)O [TILARGININE] | 14.4 µM | 98.5%
16 | CC(C)(O)c1ccc2c(c1)C(=O)C=C1C(C)(C)[C@H](O)CC[C@]12C | > 100 µM | –
17 | CC(C)C(=O)[C@H]1C[C@@H]2C(=CC[C@@H]3C(C)(C)[C@H](O)CC[C@@]23C)[C@H]1O | > 100 µM | –
